The results in this text go back to PMC9040061 (ACS infectious diseases, 2020).

Substitutions are numbered along the chain they refer to. ≈ marks a conversion by molar mass, not a printed value.

For experiment [1], the target named is recombinant E. faecalis UPPS (EfaUPPS) (Enterococcus faecalis, UniProt Q831K9). As to the kind of experiment: UPPS inhibition assay. The conditions noted are these: for IC50: EfaUPPS, enzyme-coupled fluorescence assay. The format is biochemical.
For experiment [2], the target named is recombinant S. aureus UPPS (SauUPPS) (Staphylococcus aureus, UniProt P60477). As to the kind of experiment: UPPS inhibition assay. It counts as biochemical.
Experiment [3] deals with recombinant E. coli UPPS (EcoUPPS) (Escherichia coli, UniProt P60472). The format is biochemical.
The target of the next experiment is wild-type EfaUPPS (Enterococcus faecalis, UniProt Q831K9). As to the kind of experiment: Surface plasmon resonance binding assay. Particulars: for Kd: read-out: equilibrium dissociation constant (KD), SPR, wild-type EfaUPPS, one-state binding model. A general note: In SPR one partner is held on a chip, and binding of the other changes the refractive index at the surface.

The test system of another experiment is E. coli 70S ribosome. The experiment is described as follows: In vitro translation inhibition assay. It counts as biochemical, Escherichia coli. Particulars: read-out: IC50, in vitro translation, PURE system.
A further experiment concerns Escherichia coli BAS 849. As to the kind of experiment: MIC, microtiter broth dilution. The format is cell-based. Particulars: E. coli BAS 849, deficient outer-membrane structure. The gist of the method: (§1)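 MICs were measured by broth microdilution in LB broth against E. coli DH5α, BL21(DE3) and BAS 849, the last an outer-membrane-defective strain with raised permeability. Tetracycline and ampicillin served as reference antibiotics. Values are means of at least three biological replicates.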
In general terms: In broth dilution the organism is exposed to a series of concentrations in liquid medium.

For another experiment, the system named is normal E. coli species. As to the kind of experiment: MIC, microtiter broth dilution. The format is cell-based, Escherichia coli. The method, boiled down: as §1
For experiment [4], the system named is E. coli BAS 849 transformed with the empty vector pQE80L. The experiment is described as follows: In vivo growth inhibition assay on agar. It counts as cell-based, Escherichia coli. The conditions noted are these: compound at 8 μg/mL, IPTG 0.5 mM. The gist of the method:
(§2)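 E. coli BAS 849 carried pQE80L (T5 promoter) either empty or bearing the UPPS gene from E. faecalis ATCC 29212, S. aureus ATCC 29213 or E. coli DH5α. Cultures were spread on LB agar with ampicillin, IPTG and test compound, incubated overnight at 37 °C and scored for growth.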

Experiment [5] deals with UPPS-overexpressed E. coli BAS 849. The experiment is described as follows: In vivo growth inhibition assay on agar. The conditions noted are these: overexpression of EfaUPPS, SauUPPS and EcoUPPS; compound at 8 μg/mL; IPTG 0.5 mM. The format is cell-based, Escherichia coli. The method, boiled down:
as §2

Experiment [6] has as its target T1, EfaUPPS M28W mutant (Enterococcus faecalis, UniProt Q831K9, M34W).
T1 sequence (Q831K9 1-271 M34W): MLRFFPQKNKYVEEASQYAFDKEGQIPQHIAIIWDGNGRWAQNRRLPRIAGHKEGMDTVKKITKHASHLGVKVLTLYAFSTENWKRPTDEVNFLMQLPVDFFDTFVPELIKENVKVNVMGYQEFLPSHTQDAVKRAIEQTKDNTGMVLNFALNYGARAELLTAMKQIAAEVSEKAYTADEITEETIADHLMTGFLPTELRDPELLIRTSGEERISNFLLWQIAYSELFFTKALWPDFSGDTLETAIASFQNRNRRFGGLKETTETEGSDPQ
The experiment is described as follows: Surface plasmon resonance binding assay. The conditions noted are these: SPR. The method, boiled down: (§3)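 Point mutants of E. faecalis UPPS were made by site-directed mutagenesis and purified like wild type (Ni-NTA, then gel filtration). Enzyme (50 μg/mL) was amine-coupled to a carboxymethyl dextran chip. Test compound (0.4–50 μM) in phosphate-buffered saline with 0.005% Tween-20, pH 7.8, was flowed at 25 μL/min: 1.5 min association, 2.5 min dissociation. Reference-cell signal was subtracted, and KD came from a 1:1 model.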

Experiment [7] has as its target T2, EfaUPPS N31E mutant (Enterococcus faecalis, UniProt Q831K9, N37E).
T2 sequence (Q831K9 1-271 N37E): T1 sequence (Q831K9 1-271 M34W) with W34M, N37E
As to the kind of experiment: Surface plasmon resonance binding assay. Particulars: SPR. The gist of the method:
as §3

The target of experiment [8] is T1, EfaUPPS M28W mutant. As to the kind of experiment: UPPS inhibition assay, mutant enzyme. The conditions noted are these: M28W mutant versus wild-type EfaUPPS. It counts as biochemical. The gist of the method: (§4)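 Mutant E. faecalis UPPS was His-tagged in pET28a, expressed in E. coli BL21(DE3) (1 mM IPTG, 16 °C, 16 h) and purified by Ni-NTA and gel filtration. Assays ran 30 min at 37 °C in 100 mM Tris-HCl pH 7.5, 0.5 mM MgCl2, 50 mM KCl, 35 μM IPP, 5 μM FPP, 0.005% Triton X-100, and were EDTA-stopped. Released pyrophosphate was read by coupled fluorescence (316/456 nm). Mutant IC50 was compared with wild type; at least three biological replicates.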

Another experiment deals with EfaUPPS M28A mutant. The experiment is described as follows: UPPS inhibition assay, mutant enzyme. The conditions noted are these: M28A mutant versus wild-type EfaUPPS. The format is biochemical, Enterococcus faecalis. The method, boiled down: as §4
The target in another experiment is EfaUPPS M28E mutant. As to the kind of experiment: UPPS inhibition assay, mutant enzyme. It counts as biochemical, Enterococcus faecalis. The conditions noted are these: M28E mutant versus wild-type EfaUPPS. The gist of the method: as §4
For experiment [9], the target named is T2, EfaUPPS N31E mutant. As to the kind of experiment: UPPS inhibition assay, mutant enzyme. The format is biochemical. The conditions noted are these: N31E mutant versus wild-type EfaUPPS. The gist of the method:
as §4

In the next experiment the target is EfaUPPS N31F mutant. The experiment is described as follows: UPPS inhibition assay, mutant enzyme. The format is biochemical, Enterococcus faecalis. The conditions noted are these: N31F mutant versus wild-type EfaUPPS. The method, boiled down: as §4
The target in a further experiment is EfaUPPS H46W mutant. The experiment is described as follows: UPPS inhibition assay, mutant enzyme. The format is biochemical, Enterococcus faecalis. The conditions noted are these: H46W mutant versus wild-type EfaUPPS. The gist of the method: as §4
The target in a further experiment is EfaUPPS W228A mutant. The experiment is described as follows: UPPS inhibition assay, mutant enzyme. The format is biochemical, Enterococcus faecalis. Particulars: W228A mutant versus wild-type EfaUPPS. The gist of the method: as §4
The target of a further experiment is EfaUPPS D29A mutant (Enterococcus faecalis, UniProt Q831K9, D35A). As to the kind of experiment: UPPS inhibition assay, mutant enzyme. The format is biochemical. The gist of the method: as §4
The target in the next experiment is EfaUPPS R42A mutant (Enterococcus faecalis, UniProt Q831K9, R48A). As to the kind of experiment: UPPS inhibition assay, mutant enzyme. The format is biochemical. The gist of the method: as §4
In a further experiment the target is EfaUPPS N31A mutant (Enterococcus faecalis, UniProt Q831K9, N37A). The experiment is described as follows: UPPS inhibition assay, mutant enzyme. It counts as biochemical. The gist of the method:
as §4

A further experiment concerns the target EfaUPPS F73S mutant (Enterococcus faecalis, UniProt Q831K9, F79S). As to the kind of experiment: UPPS inhibition assay, mutant enzyme. The format is biochemical. The gist of the method: as §4
The target of a further experiment is EfaUPPS S74T mutant (Enterococcus faecalis, UniProt Q831K9, S80T). The experiment is described as follows: UPPS inhibition assay, mutant enzyme. The format is biochemical. The gist of the method: as §4

Sequence of recombinant E. coli UPPS (EcoUPPS) (P60472 whole entry): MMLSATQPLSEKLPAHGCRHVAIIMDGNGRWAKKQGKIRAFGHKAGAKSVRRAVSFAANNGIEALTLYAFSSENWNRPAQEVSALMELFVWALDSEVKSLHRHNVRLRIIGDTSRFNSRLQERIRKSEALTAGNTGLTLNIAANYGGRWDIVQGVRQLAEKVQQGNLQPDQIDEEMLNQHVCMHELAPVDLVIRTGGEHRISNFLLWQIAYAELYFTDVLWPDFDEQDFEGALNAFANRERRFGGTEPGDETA

A word on the IC50: it is the midpoint of a concentration-inhibition curve. As for `CN(C)[C@@H]1C(O)=C(C(N)=O)C(=O)[C@@]2(O)C(O)=C3C(=O)c4c(O)cccc4[C@@](C)(O)[C@H]3C[C@@H]12` [Tet, tetracycline, reference compound], the “IC50 fold higher than that for VirA” value in experiment [1] stood at 12 fold; in [2] it was 6 fold; in [3], 6 fold. Further, on wild-type EfaUPPS (EfaUPPS), the SPR binding signals result is recorded as “cannot detect any binding signals”. Moreover, in the experiment on E. coli 70S ribosome, the IC50 turned out to be 15 µM.

A word on the MIC: it is the lowest concentration found to suppress growth. In general, Kd refers to the free concentration of one partner at which half of the binding sites on the other are occupied at equilibrium, for simple one-to-one binding. `COc1cc(O)c2c(O)c3c(c4c2c1[C@]1(C4)C(C)=CCCC1(C)C)[C@H](O)[C@@]1(O)CC(=O)C(C(N)=O)=C(O)[C@@]1(O)C3=O` [VirA, viridicatumtoxin A]: the figures for the MIC against Escherichia coli BAS 849 and in the experiment with normal E. coli species were 8 µg/mL (≈ 14.1 µM) and over 64 µg/mL, respectively. Also, the IC50 came to 1.6 µM in experiment [1], 4.1 µM in experiment [2] (SauUPPS), 3.9 µM in experiment [3] (EcoUPPS) and 700 µM in the experiment with E. coli 70S ribosome. Also, the “growth of E. coli BAS 849” value in experiment [4] is given as “completely inhibited”; in experiment [5] it was “rescued the cell growth”. Moreover, the results for the Kd at wild-type EfaUPPS, on EfaUPPS M28W mutant [6] and at EfaUPPS N31E mutant [7] were 123 µM, 9.8 µM and 322 µM, respectively. Besides, the “binding affinity fold higher than the wild-type enzyme” value on EfaUPPS M28W mutant [6] is reported as “about 12 fold”. Also, at EfaUPPS N31E mutant [7], the “binding affinity decreased, fold, versus wild type” value is given as “approximately 3 fold”. The IC50-MT/IC50-WT turned out to be 0.2 against EfaUPPS M28W mutant [8]; 0.5 at EfaUPPS M28A mutant; 123.3 against EfaUPPS M28E mutant; 42.4 at EfaUPPS N31E mutant [9]; 10.7 against EfaUPPS N31F mutant; 4.5 against EfaUPPS H46W mutant. Moreover, the IC50-MT/IC50-WT at EfaUPPS W228A mutant is recorded as 6.0. For the same compound, the “susceptibility of mutant compared with wild-type enzyme” value on EfaUPPS D29A mutant and on EfaUPPS R42A mutant was “more susceptible” each time. Moreover, the “change of IC50 of mutant compared with wild-type enzyme” value at EfaUPPS N31A mutant, on EfaUPPS F73S mutant and at EfaUPPS S74T mutant was “decreased IC50” in each case.

viridicatumtoxin B [VirB]: the MIC against Escherichia coli BAS 849 is 8 µg/mL; against normal E. coli species it was over 64 µg/mL. Moreover, the IC50 turned out to be 0.0581 µM in experiment [1] and 600 µM in the experiment with E. coli 70S ribosome. Also, the results for the “growth of E. coli BAS 849” value in experiment [4] and in experiment [5] were “completely inhibited” and “rescued the cell growth”, respectively. Also, the Kd on wild-type EfaUPPS was 11.5 µM.
